The source made the active and inactive calls. The rule behind the calls is not given here.
Tests used:
Mus musculus [1] = assay: Toxicity in C57BL/6J mouse assessed as pathological changes in liver at 5 mg/kg, po for 3 weeks; assay type: organism-based; design: dose 5 mg/kg, route oral; conditions: in vivo, 504 h
How it was run: (§1)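 Mice were dosed orally at 5 mg/kg for 3 weeks, with saline-treated controls. Major organs were examined for pathological changes, and a complete blood count was done.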

Mus musculus [2] = assay: Agonist activity at TrkB in C57BL/6J mouse brain lysate assessed as TrkB phosphorylation at Y817 at 5 mg/kg, po administered for 21 days by immunoblotting; assay type: functional, organism-based; design: dose 5 mg/kg
How it was run: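 Adult male C57BL/6J mice, 8 per group, dosed orally by gavage once daily for 21 days; saline was the vehicle. Brain lysates were immunoblotted with anti-p-TrkA 794 and anti-p-TrkB 817.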

Mus musculus [3] = assay: Toxicity in C57BL/6J mouse assessed as affect on complete blood count analysis at 5 mg/kg, po for 3 weeks; assay type: organism-based; design: dose 5 mg/kg, route oral; conditions: in vivo, 504 h; how it was run: as §1
Mus musculus [4] = assay: Toxicity in C57BL/6J mouse assessed as pathological changes in brain cortex at 5 mg/kg, po for 3 weeks; assay type: organism-based; design: dose 5 mg/kg, route oral; conditions: in vivo, 504 h; how it was run: as §1
Mus musculus [5] = assay: Toxicity in C57BL/6J mouse assessed as pathological changes in testis at 5 mg/kg, po for 3 weeks; assay type: organism-based; design: dose 5 mg/kg, route oral; conditions: in vivo, 504 h; how it was run: as §1
Mus musculus [6] = assay: Neuroprotective activity in TrkB F616A knock in mouse assessed as inhibition of kainic acid-induced caspase 3 activation in brain homogenates at 5 mg/kg, po administered 4 hrs prior to kainic acid challenge measured after 4 days by immunoblotting in presence of TrkB F616A inhibitor 1NMPP1; assay type: functional, organism-based; design: dose 5 mg/kg
How it was run: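 TrkB F616A knock-in mice, 2–3 months old, were given 1NMPP1 at 25 µM in drinking water one day beforehand. They were then gavaged with compound at 5 mg/kg, followed 4 h later by kainic acid at 20 mg/kg. Brains were taken 4 days later, homogenized and ultracentrifuged. 40 µg of supernatant was immunoblotted.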

[7] = target: BDNF/NT-3 growth factors receptor (Rattus norvegicus) (UniProt Q63604); assay: Agonist activity at TrkB in E16 rat embryonic cortical neurons assessed as inhibition of glutamate-induced caspase 3 activation at 10 nM after 30 mins followed by 16 hrs of 50 uM glutamate-challenge by ELISA; assay type: functional
How it was run: (§2)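 Cortical neurons from E16 rat embryos were pretreated with the indicated compound concentrations for 30 min. They were then challenged with 50 µM glutamate for 16 h. Active caspase-3 in the lysates was measured by ELISA.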

[8] = target: BDNF/NT-3 growth factors receptor (Rattus norvegicus) (UniProt Q63604); assay: Agonist activity at TrkB in E17 rat primary rat cortical neurons assessed as AKT phosphorylation at Ser 473 at 100 nM after 15 mins by titration assay; assay type: functional
How it was run: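 Primary cortical neurons were incubated with graded concentrations, starting at 10 nM, for 15 min. Phospho-Akt Ser473 was measured by sandwich ELISA on 20 µg of lysate. Data come from 2 replicated experiment sets, given as mean ± SEM. Comparisons used one-way ANOVA against control and Student's t-test between compounds.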

[9] = target: BDNF/NT-3 growth factors receptor (Rattus norvegicus) (UniProt Q63604); assay: Agonist activity at TrkB in E16 rat embryonic cortical neurons assessed as inhibition of glutamate-induced caspase 3 activation at 50 to 500 nM after 30 mins followed by 16 hrs of 50 uM glutamate-challenge by ELISA; assay type: functional; how it was run: as §2

Chain of BDNF/NT-3 growth factors receptor (Rattus norvegicus) (Q63604 whole entry): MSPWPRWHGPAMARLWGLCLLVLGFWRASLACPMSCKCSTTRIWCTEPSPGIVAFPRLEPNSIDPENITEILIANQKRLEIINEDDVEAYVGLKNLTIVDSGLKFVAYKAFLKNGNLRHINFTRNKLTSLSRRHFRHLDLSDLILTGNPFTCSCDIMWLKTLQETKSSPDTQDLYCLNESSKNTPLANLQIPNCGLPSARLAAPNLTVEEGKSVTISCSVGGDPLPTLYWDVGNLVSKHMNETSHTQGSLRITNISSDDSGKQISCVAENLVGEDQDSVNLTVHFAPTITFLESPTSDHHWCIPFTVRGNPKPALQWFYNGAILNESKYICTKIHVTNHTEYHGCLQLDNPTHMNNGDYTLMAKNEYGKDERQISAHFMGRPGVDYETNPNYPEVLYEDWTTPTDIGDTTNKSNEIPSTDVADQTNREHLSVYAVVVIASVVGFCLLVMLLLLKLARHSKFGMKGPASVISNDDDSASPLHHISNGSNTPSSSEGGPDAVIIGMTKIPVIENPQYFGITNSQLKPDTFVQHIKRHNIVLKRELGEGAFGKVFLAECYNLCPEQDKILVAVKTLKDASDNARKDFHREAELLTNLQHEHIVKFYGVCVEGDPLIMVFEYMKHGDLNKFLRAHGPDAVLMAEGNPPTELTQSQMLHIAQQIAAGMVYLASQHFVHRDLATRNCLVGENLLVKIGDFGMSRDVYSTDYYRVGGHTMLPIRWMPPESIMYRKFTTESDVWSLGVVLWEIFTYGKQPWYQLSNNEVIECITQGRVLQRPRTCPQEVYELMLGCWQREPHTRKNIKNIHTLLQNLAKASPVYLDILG

inhibition [7]: Active | Activity [8]: Active | Activity [9]: Active
Compound: CN(C)c1ccc(-c2cc(=O)c3ccc(O)c(O)c3o2)cc1
Activity (Mus musculus [1]): Non-toxic | Activity (Mus musculus [2]): Active | Activity (Mus musculus [3]): Non-toxic | Activity (Mus musculus [4]): Non-toxic | Activity (Mus musculus [5]): Non-toxic | inhibition (Mus musculus [6]): inactive
